Measured values from ChEMBL document CHEMBL1125386, “Small atrial natriuretic peptide analogues: design, synthesis, and structural requirements for guanylate cyclase activation” (J Med Chem, 1992).
Where a SMILES comes first, the peptide text is derived from it. Bridges are numbered along the chain shown (N, C = ends).

Columns and labels:
Oryctolagus cuniculus [1] = species on record: Oryctolagus cuniculus; assay: Compound was evaluated for the intrinsic vasorelaxation (i.vr) in a standard tissue bath preparation using rabbit aortic rings precontracted with histamine; type: functional, Aorta
Summary of the method: (§1)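 Rabbit aortic rings (4–5 mm) in Krebs-Henseleit buffer, gassed 95:5 O2/CO2, pH 7.4, isometric tension, baseline 2 g held 2 h. Rings contracted with 3 μM histamine, then six cumulative half-log peptide increments over 90 min, range 10⁻⁸ to 10⁻⁴ M. Triplicate determinations.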

Oryctolagus cuniculus [2] = species on record: Oryctolagus cuniculus; assay: In vitro vasorelaxant potency at dose 10 e -8 to 10 e-4 M using rabbit aortic rings precontracted with histamine; type: functional; details: Aorta; summary of the method: as §1
[3] = test system: Atrial natriuretic peptide receptor 1 (Oryctolagus cuniculus); assay: Binding affinity towards the low-affinity site atrionatriuretic peptide receptor 1 of rabbit adrenal membrane
[4] = (§2) In vitro Biological half-life in crude homogenate of rabbit renal cortex; type: ADME, Oryctolagus cuniculus
[5] = as §2; type: ADME, tissue-based, Oryctolagus cuniculus

NC(=O)C[C@H](N)C(=O)N[C@@H](CO)C(=O)N[C@@H](Cc1ccccc1)C(=O)N[C@@H](CCCN=C(N)N)C(=O)O (H-NSFR-OH)
Intrinsic vasorelaxation (Oryctolagus cuniculus [1]): 0.16 fraction of rANP max

CC[C@H](C)[C@@H]1NC(=O)[C@H](CCCN=C(N)N)NC(=O)CNC(=O)CNC(=O)[C@H](Cc2ccccc2)NC(=O)[C@@H](NC(=O)[C@H](CO)NC(=O)[C@@H](N)CO)CSSC[C@@H](C(=O)N[C@@H](CC(N)=O)C(=O)N[C@@H](CO)C(=O)O)NC(=O)[C@H]([C@@H](C)CC)NC(=O)[C@H](CCCN=C(N)N)NC(=O)[C@H](CC(=O)O)NC1=O (H-SSCFGGRIDRICNS-OH; disulfide 3-12)
EC50 (Oryctolagus cuniculus [2]): > 10000 nM

CC[C@H](C)[C@@H]1NC(=O)[C@H](CCCN=C(N)N)NC(=O)[C@H](CC(=O)O)NC(=O)[C@H]([C@@H](C)CC)NC(=O)[C@H](CCCN=C(N)N)NC(=O)CNC(=O)CNC(=O)[C@H](Cc2ccccc2)NC(=O)[C@@H](N)CSSC[C@@H](C(=O)O)NC1=O (H-CFGGRIDRIC-OH; disulfide 1-10)
EC50 (Oryctolagus cuniculus [2]): 3800 nM

H-FGGRIDRI-OH
Intrinsic vasorelaxation (Oryctolagus cuniculus [1]): 0.57 fraction of rANP max

CC[C@H](C)[C@@H]1NC(=O)[C@@H](CCCN=C(N)N)NC(=O)CNC(=O)CNC(=O)[C@@H](Cc2ccccc2)NC(=O)C(C(C)C)NC(=O)[C@H](NC(=O)[C@H](CO)NC(=O)[C@@H](N)CO)CSSC[C@H](C(=O)N[C@H](Cc2ccccc2)C(=O)N[C@H](CCCN=C(N)N)C(=O)O)NC(=O)[C@@H]([C@@H](C)CC)NC(=O)[C@H](CCCN=C(N)N)NC(=O)[C@@H](CC(=O)O)NC1=O (stereo in doubt)
KL [3]: 130 nM
EC50 (Oryctolagus cuniculus [2]): 24 nM

CC[C@H](C)[C@@H]1NC(=O)[C@H](CCCN=C(N)N)NC(=O)CNC(=O)CNC(=O)[C@H](Cc2ccccc2)NC(=O)[C@@H](NC(=O)[C@H](CO)NC(=O)[C@@H](N)CO)CSSC[C@@H](C(=O)O)NC(=O)[C@H](CCCN=C(N)N)NC(=O)[C@H](Cc2ccccc2)NC(=O)[C@H]([C@@H](C)CC)NC(=O)[C@H](CCCN=C(N)N)NC(=O)[C@H](CC(=O)O)NC1=O
EC50 (Oryctolagus cuniculus [2]): 2000 nM
half-life [4]: < 2 min

H-SSCFG-OH
Intrinsic vasorelaxation (Oryctolagus cuniculus [1]): 0.03 fraction of rANP max

CC[C@H](C)[C@@H]1NC(=O)[C@H](CCCN=C(N)N)NC(=O)CNC(=O)CNC(=O)[C@H](Cc2ccccc2)NC(=O)[C@@H](N)CSSC[C@@H](C(=O)N[C@@H](Cc2ccccc2)C(=O)N[C@@H](CCCN=C(N)N)C(=O)O)NC(=O)[C@H]([C@@H](C)CC)NC(=O)[C@H](CCCN=C(N)N)NC(=O)[C@H](CC(=O)O)NC1=O (H-CFGGRIDRICFR-OH; disulfide 1-10)
EC50 (Oryctolagus cuniculus [2]): 4900 nM

CC[C@H](C)[C@@H]1NC(=O)[C@H](CCCN=C(N)N)NC(=O)CNC(=O)CNC(=O)[C@H](Cc2ccccc2)NC(=O)CNC(=O)[C@@H](NC(=O)[C@H](CO)NC(=O)[C@@H](N)CO)CSSC[C@@H](C(=O)N[C@@H](Cc2ccccc2)C(=O)N[C@@H](CCCN=C(N)N)C(=O)O)NC(=O)[C@H]([C@@H](C)CC)NC(=O)[C@H](CCCN=C(N)N)NC(=O)[C@H](CC(=O)O)NC1=O
half-life [5]: 3.2 min
EC50 (Oryctolagus cuniculus [2]): 120 nM

CC[C@H](C)[C@@H]1NC(=O)[C@H](CCCN=C(N)N)NC(=O)[C@H](CC(=O)O)NC(=O)[C@H]([C@@H](C)CC)NC(=O)[C@H](CCCN=C(N)N)NC(=O)CNC(=O)CNC(=O)[C@H](Cc2ccccc2)NC(=O)[C@@H](NC(=O)[C@H](CO)NC(=O)[C@@H](N)CO)CSSC[C@@H](C(=O)O)NC1=O (H-SSCFGGRIDRIC-OH; disulfide 3-12)
EC50 (Oryctolagus cuniculus [2]): 5200 nM

CC[C@H](C)[C@@H]1NC(=O)[C@@H](CCCN=C(N)N)NC(=O)CNC(=O)CNC(=O)[C@@H](Cc2ccccc2)NC(=O)C(C)NC(=O)[C@H](NC(=O)[C@H](CO)NC(=O)[C@@H](N)CO)CSSC[C@H](C(=O)N[C@H](Cc2ccccc2)C(=O)N[C@H](CCCN=C(N)N)C(=O)O)NC(=O)[C@@H]([C@@H](C)CC)NC(=O)[C@H](CCCN=C(N)N)NC(=O)[C@@H](CC(=O)O)NC1=O (stereo in doubt)
half-life [5]: 5.3 min
KL [3]: 710 nM
EC50 (Oryctolagus cuniculus [2]): 360 nM

H-SSCFGGR-OH
Intrinsic vasorelaxation (Oryctolagus cuniculus [1]): 0 fraction of rANP max

CC[C@H](C)[C@@H]1NC(=O)[C@H](CCCN=C(N)N)NC(=O)CNC(=O)CNC(=O)[C@H](Cc2ccccc2)NC(=O)CN(C)C(=O)[C@@H](NC(=O)[C@H](CO)NC(=O)[C@@H](N)CO)CSSC[C@@H](C(=O)N[C@@H](Cc2ccccc2)C(=O)N[C@@H](CCCN=C(N)N)C(=O)O)NC(=O)[C@H]([C@@H](C)CC)NC(=O)[C@H](CCCN=C(N)N)NC(=O)[C@H](CC(=O)O)NC1=O
EC50 (Oryctolagus cuniculus [2]): > 1000 nM

CC[C@H](C)[C@@H]1NC(=O)[C@H](CCCN=C(N)N)NC(=O)CNC(=O)CNC(=O)[C@H](Cc2ccccc2)NC(=O)CCNC(=O)[C@@H](NC(=O)[C@H](CO)NC(=O)[C@@H](N)CO)CSSC[C@@H](C(=O)N[C@@H](Cc2ccccc2)C(=O)N[C@@H](CCCN=C(N)N)C(=O)O)NC(=O)[C@H]([C@@H](C)CC)NC(=O)[C@H](CCCN=C(N)N)NC(=O)[C@H](CC(=O)O)NC1=O
EC50 (Oryctolagus cuniculus [2]): 1800 nM

H-RIDRIG-OH
Intrinsic vasorelaxation (Oryctolagus cuniculus [1]): 0.7 fraction of rANP max

CC[C@H](C)[C@@H]1NC(=O)[C@H](CCCN=C(N)N)NC(=O)CNC(=O)CNC(=O)[C@@H](Cc2ccccc2)NC(=O)[C@@H](NC(=O)[C@H](CO)NC(=O)[C@@H](N)CO)CSSC[C@@H](C(=O)N[C@@H](Cc2ccccc2)C(=O)N[C@@H](CCCN=C(N)N)C(=O)O)NC(=O)[C@H]([C@@H](C)CC)NC(=O)[C@H](CCCN=C(N)N)NC(=O)[C@H](CC(=O)O)NC1=O
half-life [5]: 5.8 min
EC50 (Oryctolagus cuniculus [2]): > 10000 nM

CC[C@H](C)[C@@H]1NC(=O)[C@H](CCCN=C(N)N)NC(=O)CNC(=O)CNC(=O)[C@H](Cc2ccccc2)NC(=O)[C@@H](CC2CCCCC2)NC(=O)[C@@H](NC(=O)[C@H](CO)NC(=O)[C@@H](N)CO)CSSC[C@@H](C(=O)N[C@@H](Cc2ccccc2)C(=O)N[C@@H](CCCN=C(N)N)C(=O)O)NC(=O)[C@H]([C@@H](C)CC)NC(=O)[C@H](CCCN=C(N)N)NC(=O)[C@H](CC(=O)O)NC1=O
EC50 (Oryctolagus cuniculus [2]): 430 nM

CC[C@H](C)[C@@H]1NC(=O)[C@H](CCCN=C(N)N)NC(=O)CNC(=O)CNC(=O)[C@H](Cc2ccccc2)NC(=O)[C@@H](NC(=O)[C@H](CO)NC(=O)[C@@H](N)CO)CSSC[C@@H](C(=O)N[C@@H](Cc2ccccc2)C(=O)N[C@@H](CCCN=C(N)N)C(=O)O)NC(=O)[C@H]([C@@H](C)CC)NC(=O)[C@H](CCCN=C(N)N)NC(=O)[C@H](CC(=O)O)NC1=O
half-life [5]: 4.7 min
EC50 (Oryctolagus cuniculus [2]): 3000 nM
